Legend:
CIA mice = experiment: Collagen-induced arthritis; type: in vivo, mouse (DBA/1 J); conditions: TIP3 10 nmol/g or MTX 2 mg/kg, i.p. daily from day 22
How it was run: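 Male DBA/1J mice (6–7 weeks, 20–23 g) immunised at tail base with 100 μg chicken type II collagen in an equal volume of complete Freund's adjuvant (day 0), boosted day 20. Groups of n = 7. Test compound (2·5 or 10 nmol/g) or methotrexate (2 mg/kg) in saline given i.p. once daily from day 22. Body weight, paw volume and arthritis index tracked. […] (maximum 16), twice weekly.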

[1] = system: mice with IMQ-induced psoriasis-like disease; experiment: Histology and immunohistochemistry of back skin, psoriasis model; type: in vivo, mouse (C57BL/6); conditions: immunohistochemistry
How it was run: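 Back-skin lesions from imiquimod-treated C57BL/6 mice fixed in 4% paraformaldehyde, paraffin-embedded and sectioned at 7 μm. H&E staining used for epidermal/dermal thickness, measured by microscopy. Immunohistochemistry done with HRP/DAB detection using primary antibodies to CD68, CD4 and IL-17.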

TLR4 [2] = experiment: Western blot, LPS-stimulated RAW264.7 cells; type: cell-based, murine; conditions: for expression of MAPKs: Supp Fig. 1c (p-ERK, p-JNK, p-p38)
How it was run: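 Total protein extracted with M-PER reagent and quantified by BCA. Membranes incubated with primary antibodies overnight at 4 °C, washed in PBS/0·1% Tween 20, then HRP-conjugated secondary (1:1000) for 2 h. Bands detected by enhanced chemiluminescence, with β-actin as loading reference.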

RAW264.7 cells = experiment: MTT cell viability, RAW264.7 cells; type: cell-based, murine; conditions: ≤50 µM
How it was run: (§1)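 MTT colourimetric viability assay. HEK-Blue hTLR4 cells (high-glucose DMEM, 10% FBS, normocin) seeded at 5 × 10^4/well. RAW264.7 cells seeded at 2 × 10^5/well. Both grown overnight before exposure to test compound.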

TLR4 [3] = experiment: Cytokine ELISA, LPS-stimulated RAW264.7 cells; type: cell-based, murine; conditions: n ≥ 3
How it was run: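 Murine macrophages seeded at 2 × 10^5/well (96-well) or 5 × 10^5/well (24-well) and grown overnight, then treated with test compound and LPS. After 24 h treatment, secreted IFN-β was measured by pre-coated mouse IFN-β ELISA. Mouse IL-6 and mouse TNF-α were measured by ELISA kits.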

[4] = system: multiple TLR signalling pathways; conditions: ref [44]; cited from earlier work
HEK-Blue™ hTLR4 cells = experiment: MTT cell viability, HEK-Blue hTLR4 cells; type: cell-based, human; conditions: n ≥ 3
How it was run: as §1

[5] = system: TLR4 (HEK-Blue™ hTLR4 cells); experiment: SEAP activity assay; type: cell-based, human; conditions: LPS-stimulated; absorbance at 620 nm; n ≥ 3
How it was run: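 Seeded at 2 × 10^5/well (24-well) and grown overnight, then treated with a range of test-compound concentrations with or without LPS. Supernatants heat-treated at 65 °C for 10 min. SEAP (NF-κB reporter) detected with HEK-Blue detection medium.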

For `CN(Cc1cnc2nc(N)nc(N)c2n1)c1ccc(C(=O)N[C@@H](CCC(=O)O)C(=O)O)cc1` [MTX, methotrexate, reference compound], the “loss of body weight” value (CIA mice) was “not observed”, the arthritis index (CIA mice; maximal score 16) was “significantly decreased” and the “relative paw volume (large paw volume)” value (CIA mice; plethysmometer) was “TIP3 (10 nmol/g)- and MTX-injected mice did not”. The “overexpression of CD4 in skin” value [1] was “just as in the MTX-treated group”, the “overexpression of CD68 in skin” value [1] was “just as in the MTX-treated group” and the “overexpression of IL-17 in skin” value [1] was “just as in the MTX-treated group”.
For DYDVCVCH [TIP3 w/o CPP], the Iκ-Bα degradation (TLR4 [2]) was “neither peptide inhibited Iκ-Bα degradation”, the “phosphorylation of p65 subunit of NF-κB (p-p65)” value (TLR4 [2]) was “neither peptide inhibited Iκ-Bα degradation, phosphorylation of the p65 subunit of NF-κB (p-p65)” and the “expression of MAPKs” value (TLR4 [2]) was “neither peptide inhibited Iκ-Bα degradation, phosphorylation of the p65 subunit of NF-κB (p-p65), or the expression of mitogen-activated protein kinase (MAPKs)”. The cell viability (RAW264.7 cells) was “did not affect the cell viability at ≤50 µM” and the “LPS-induced TNF-α secretion” value (TLR4 [3]) was “did not have any modulatory effect on TNF-α secretion”.
With “KKWKMRRNQFWIKIQR [CPP, reference compound]” the Iκ-Bα degradation (TLR4 [2]) was “neither peptide inhibited Iκ-Bα degradation”, the “phosphorylation of p65 subunit of NF-κB (p-p65)” value (TLR4 [2]) was “neither peptide inhibited Iκ-Bα degradation, phosphorylation of the p65 subunit of NF-κB (p-p65)” and the “expression of MAPKs” value (TLR4 [2]) was “neither peptide inhibited Iκ-Bα degradation, phosphorylation of the p65 subunit of NF-κB (p-p65), or the expression of mitogen-activated protein kinase (MAPKs)”. The cell viability (RAW264.7 cells) was “did not affect the cell viability at ≤50 µM” and the “LPS-induced TNF-α secretion” value (TLR4 [3]) was “did not have any modulatory effect on TNF-α secretion”.
For TIPLLS [TIP2], the TLR signalling inhibition [4] is listed as “TIP1, but not TIP2, abrogates multiple TLR signalling pathways”, the “cell viability / cytotoxicity” value (HEK-Blue™ hTLR4 cells; 12·5 to 50 μM) is listed as “did not show any significant cytotoxicity” and the “cell viability / cytotoxicity” value (HEK-Blue™ hTLR4 cells; high concentration, 100 μM) is listed as “slight cytotoxicity”. The “inhibition of LPS-induced SEAP activity (NF-κB)” value [5] was “TIP3, but not TIP2, hampered the LPS-induced SEAP activity”.

Reference: paper PMC6997517 (EBioMedicine, 2020)
